Data: ChEMBL document CHEMBL4145650, “Napabucasin and Related Heterocycle-Fused Naphthoquinones as STAT3 Inhibitors with Antiproliferative Activity against Cancer Cells” (J Nat Prod, 2018)
Values belong to the molecule of their own block, whether it stands above or below them. Activity calls are given as the source filed them. The calls are words filed in the database; no cut-off is given here.

What was measured:
[1] = tested on: MDA-MB-231; assay: Antiproliferative activity against human MDA-MB-231 cells measured after 48 hrs by MTT assay; format: functional, cell-based; settings: MDA-MB-231, 48 h
Method in brief: (§1)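 Cells kept in 10% FBS medium with penicillin/streptomycin/L-glutamine at 37 °C, 5% CO2 (MDA-MB-231 in DMEM, K562 in RPMI 1640). Viability read by MTT reduction to formazan after 48 h of exposure. IC50 obtained by nonlinear regression against vehicle control, given as mean ±SD of three independent experiments (n = 2 where footnoted).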

[2] = tested on: K562; assay: Antiproliferative activity against human K562 cells measured after 48 hrs by MTT assay; format: functional, cell-based; settings: K562, 48 h; method in brief: as §1
[3] = tested on: MDA-MB-231; assay: Induction of apoptosis in human MDA-MB-231 cells assessed as viable cells at 10 umol/L measured after 2 hrs by annexin-V-FITC/7-AAD staining based flow cytometric analysis (reference value: 97 to 98%); format: functional; settings: MDA-MB-231, 2 h, read-out: Activity
[4] = tested on: MDA-MB-231; assay: Induction of apoptosis in human MDA-MB-231 cells assessed as viable cells at 10 umol/L measured after 4 hrs by annexin-V-FITC/7-AAD staining based flow cytometric analysis (reference value: 97 to 98%); format: functional; settings: MDA-MB-231, 4 h, read-out: Activity
[5] = tested on: MDA-MB-231; assay: Induction of apoptosis in human MDA-MB-231 cells assessed as viable cells at 10 umol/L measured after 6 hrs by annexin-V-FITC/7-AAD staining based flow cytometric analysis (reference value: 97 to 98%); format: functional; settings: MDA-MB-231, 6 h, read-out: Activity
[6] = tested on: MDA-MB-231; assay: Induction of apoptosis in human MDA-MB-231 cells assessed as viable cells at 10 umol/L measured after 8 hrs by annexin-V-FITC/7-AAD staining based flow cytometric analysis (reference value: 97 to 98%); format: functional; settings: MDA-MB-231, 8 h, read-out: Activity
[7] = tested on: MDA-MB-231; assay: Induction of apoptosis in human MDA-MB-231 cells assessed as viable cells at 10 umol/L measured after 24 hrs by annexin-V-FITC/7-AAD staining based flow cytometric analysis (reference value: 97 to 98%); format: functional; settings: MDA-MB-231, 24 h, read-out: Activity
[8] = tested on: MDA-MB-231; assay: Induction of apoptosis in human MDA-MB-231 cells assessed as early apoptotic cells at 10 umol/L measured after 6 hrs by annexin-V-FITC/7-AAD staining based flow cytometric analysis relative to control; format: functional
[9] = tested on: MDA-MB-231; assay: Induction of apoptosis in human MDA-MB-231 cells assessed as early apoptotic cells at 10 umol/L measured after 8 hrs by annexin-V-FITC/7-AAD staining based flow cytometric analysis relative to control; format: functional
[10] = tested on: MDA-MB-231; assay: Induction of apoptosis in human MDA-MB-231 cells assessed as early apoptotic cells at 10 umol/L measured after 24 hrs by annexin-V-FITC/7-AAD staining based flow cytometric analysis relative to control; format: functional
[11] = tested on: MDA-MB-231; assay: Induction of apoptosis in human MDA-MB-231 cells assessed as late apoptotic cells at 10 umol/L measured after 6 hrs by annexin-V-FITC/7-AAD staining based flow cytometric analysis relative to control; format: functional
[12] = tested on: MDA-MB-231; assay: Induction of apoptosis in human MDA-MB-231 cells assessed as late apoptotic cells at 10 umol/L measured after 8 hrs by annexin-V-FITC/7-AAD staining based flow cytometric analysis relative to control; format: functional
[13] = tested on: MDA-MB-231; assay: Induction of apoptosis in human MDA-MB-231 cells assessed as late apoptotic cells at 10 umol/L measured after 24 hrs by annexin-V-FITC/7-AAD staining based flow cytometric analysis relative to control; format: functional
[14] = tested on: MDA-MB-231; assay: Cell cycle arrest in human MDA-MB-231 cells assessed as accumulation at sub-G0 phase at 1 uM measured after 24 hrs by propidium iodide staining based flow cytometry (reference value: 3%); format: functional
[15] = tested on: MDA-MB-231; assay: Cell cycle arrest in human MDA-MB-231 cells assessed as accumulation at G1 phase at 1 uM measured after 24 hrs by propidium iodide staining based flow cytometry (reference value: 62%); format: functional
[16] = tested on: MDA-MB-231; assay: Cell cycle arrest in human MDA-MB-231 cells assessed as accumulation at S phase at 1 uM measured after 24 hrs by propidium iodide staining based flow cytometry (reference value: 12%); format: functional
[17] = tested on: MDA-MB-231; assay: Cell cycle arrest in human MDA-MB-231 cells assessed as accumulation at G2 phase at 1 uM measured after 24 hrs by propidium iodide staining based flow cytometry (reference value: 23%); format: functional
[18] = tested on: MDA-MB-231; assay: Cell cycle arrest in human MDA-MB-231 cells assessed as accumulation at sub-G0 phase at 3 uM measured after 24 hrs by propidium iodide staining based flow cytometry (reference value: 3%); format: functional
[19] = tested on: MDA-MB-231; assay: Cell cycle arrest in human MDA-MB-231 cells assessed as accumulation at G1 phase at 3 uM measured after 24 hrs by propidium iodide staining based flow cytometry (reference value: 62%); format: functional
[20] = tested on: MDA-MB-231; assay: Cell cycle arrest in human MDA-MB-231 cells assessed as accumulation at S phase at 3 uM measured after 24 hrs by propidium iodide staining based flow cytometry (reference value: 12%); format: functional
[21] = tested on: MDA-MB-231; assay: Cell cycle arrest in human MDA-MB-231 cells assessed as accumulation at G2 phase at 3 uM measured after 24 hrs by propidium iodide staining based flow cytometry (reference value: 23%); format: functional
[22] = tested on: MDA-MB-231; assay: Cell cycle arrest in human MDA-MB-231 cells assessed as accumulation at sub-G0 phase at 10 uM measured after 24 hrs by propidium iodide staining based flow cytometry (reference value: 3%); format: functional
[23] = tested on: MDA-MB-231; assay: Cell cycle arrest in human MDA-MB-231 cells assessed as accumulation at G1 phase at 10 uM measured after 24 hrs by propidium iodide staining based flow cytometry (reference value: 62%); format: functional
[24] = tested on: MDA-MB-231; assay: Cell cycle arrest in human MDA-MB-231 cells assessed as accumulation at S phase at 10 uM measured after 24 hrs by propidium iodide staining based flow cytometry (reference value: 12%); format: functional
[25] = tested on: MDA-MB-231; assay: Cell cycle arrest in human MDA-MB-231 cells assessed as accumulation at G2 phase at 10 uM measured after 24 hrs by propidium iodide staining based flow cytometry (reference value: 23%); format: functional
[26] = tested on: MDA-MB-231; assay: Cell cycle arrest in human MDA-MB-231 cells assessed as accumulation at sub-G0 phase at 30 uM measured after 24 hrs by propidium iodide staining based flow cytometry (reference value: 3%); format: functional
[27] = tested on: MDA-MB-231; assay: Cell cycle arrest in human MDA-MB-231 cells assessed as accumulation at G1 phase at 30 uM measured after 24 hrs by propidium iodide staining based flow cytometry (reference value: 62%); format: functional
[28] = tested on: MDA-MB-231; assay: Cell cycle arrest in human MDA-MB-231 cells assessed as accumulation at S phase at 30 uM measured after 24 hrs by propidium iodide staining based flow cytometry (reference value: 12%); format: functional
[29] = tested on: MDA-MB-231; assay: Cell cycle arrest in human MDA-MB-231 cells assessed as accumulation at G2 phase at 30 uM measured after 24 hrs by propidium iodide staining based flow cytometry (reference value: 23%); format: functional
[30] = tested on: MDA-MB-231; assay: Induction of superoxide generation in human MDA-MB-231 cells at 5 umol/L measured after 24 hrs by DHE staining based flow cytometry; format: functional, cell-based
Method in brief: (§2)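 Cells were treated with compound at 5 μmol/L or DMSO for 24 h, with or without dicoumarol preincubation (5 μmol/L, 30 min), then stained with DHE for 30 min. 2-OH-DHE fluorescence was read by flow cytometry and expressed relative to vehicle control. At least three independent measurements.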

[31] = tested on: MDA-MB-231; assay: Induction of superoxide generation in human MDA-MB-231 cells at 5 umol/L measured after 24 hrs in presence of NQO1 inhibitor dicoumarol by DHE staining based flow cytometry; format: functional, cell-based; method in brief: as §2
[32] = tested on: K562; assay: Induction of superoxide generation in human K562 cells at 5 umol/L measured after 24 hrs in presence of NQO1 inhibitor dicoumarol by DHE staining based flow cytometry; format: functional, cell-based; method in brief: as §2
[33] = target: T1, Signal transducer and activator of transcription 3 (Homo sapiens, UniProt P40763); assay: Inhibition of STAT3 phosphorylation at Y705 in human MDA-MB-231 cells after 4 hrs by HTRF assay; format: cell-based
Method in brief: (§3)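 MDA-MB-231 cells (10^5/well) were left to adhere overnight, serum-starved for 4 h in DMEM, then treated with 0.1–30 μmol/L compound (0.5% final DMSO) for 4 h at 37 °C. Lysates were incubated 24 h at room temperature with Eu-cryptate/d2 antibody pairs for phospho-STAT3 (Y705) or total STAT3. The 665/620 nm HTRF ratio was taken and phospho/total normalized. EC50 was obtained by nonlinear regression.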

[34] = tested on: MDA-MB-231; assay: Effect on total STAT3 level in human MDA-MB-231 cells at 0.1 to 30 umol/L after 4 hrs by HTRF assay; format: cell-based; settings: mda-mb-231, 4 h; method in brief: as §3
[35] = target: T1, Signal transducer and activator of transcription 3; assay: Inhibition of STAT3 phosphorylation at Y705 in human MDA-MB-231 cells assessed as reduction in ratio of phosphorylated STAT3 to total STAT3 level after 4 hrs by HTRF assay; format: cell-based; method in brief: as §3
[36] = target: T1, Signal transducer and activator of transcription 3; assay: Binding affinity to STAT3 in human MDA-MB-231 cells at 100 uM measured after 1 hr by DARTS-Western blot analysis; format: cell-based
Method in brief: (§4)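 A nondenaturing lysate of MDA-MB-231 cells (M-PER with protease and phosphatase inhibitors) was incubated with compound at 100 μmol/L or DMSO for 1 h at room temperature in the dark. TNC buffer pH 8.0 was added, then thermolysin (1:3000 of protein) for 30 min at room temperature; undigested controls were kept. Run on SDS-PAGE with 10 μg protein per lane, then Western blot with anti-STAT3.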

[37] = target: T1, Signal transducer and activator of transcription 3; assay: Binding affinity to STAT3 in human MDA-MB-231 cells at 100 uM treated for 1 hr followed by thermolysin addition measured after 30 mins by DARTS-Western blot analysis; format: cell-based; method in brief: as §4

T1 sequence (P40763 whole entry): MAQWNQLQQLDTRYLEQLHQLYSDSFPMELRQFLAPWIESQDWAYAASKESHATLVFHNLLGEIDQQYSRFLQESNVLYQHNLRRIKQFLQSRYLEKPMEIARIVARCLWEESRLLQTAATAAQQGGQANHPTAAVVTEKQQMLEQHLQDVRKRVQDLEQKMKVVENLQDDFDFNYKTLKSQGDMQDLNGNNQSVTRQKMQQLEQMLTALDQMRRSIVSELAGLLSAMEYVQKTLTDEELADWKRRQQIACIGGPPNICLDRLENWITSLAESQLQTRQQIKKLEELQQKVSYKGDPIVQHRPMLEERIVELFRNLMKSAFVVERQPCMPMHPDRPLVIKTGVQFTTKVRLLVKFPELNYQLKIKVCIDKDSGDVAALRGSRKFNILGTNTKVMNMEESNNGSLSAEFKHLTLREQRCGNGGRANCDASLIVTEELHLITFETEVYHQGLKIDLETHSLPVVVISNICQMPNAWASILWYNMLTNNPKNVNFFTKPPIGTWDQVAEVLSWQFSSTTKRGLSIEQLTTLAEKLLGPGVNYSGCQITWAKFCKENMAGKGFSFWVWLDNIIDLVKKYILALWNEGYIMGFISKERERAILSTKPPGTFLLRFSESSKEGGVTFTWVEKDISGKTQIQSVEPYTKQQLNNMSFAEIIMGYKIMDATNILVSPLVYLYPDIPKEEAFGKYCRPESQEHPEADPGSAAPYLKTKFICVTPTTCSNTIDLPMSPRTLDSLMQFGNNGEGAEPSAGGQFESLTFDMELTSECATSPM

IC50 [1]: 1800 nM | IC50 [2]: 2800 nM
SMILES: O=C1C(=O)c2ccoc2-c2ccccc21
viability at 10 µM [3]: 96% | viability at 10 µM [4]: 95% | viability at 10 µM [5]: 91% | viability at 10 µM [6]: 87% | viability at 10 µM [7]: 32% | Activity [8]: 4% | Activity [9]: 6% | Activity [10]: 15% | Activity [11]: 6% | Activity [12]: 8% | Activity [13]: 54% | Activity [14]: 3% | Activity [15]: 64% | Activity [16]: 15% | Activity [17]: 19% | Activity [18]: inactive | Activity [19]: 59% | Activity [20]: 15% | Activity [21]: 25% | Activity [22]: inactive | Activity [23]: 60% | Activity [24]: 15% | Activity [25]: 24% | Activity [26]: inactive | Activity [27]: 62% | Activity [28]: 14% | Activity [29]: 22% | Activity [30]: Active | Activity [31]: Active | Activity [32]: inactive

IC50 [1]: > 10000 nM | IC50 [2]: 5200 nM
SMILES: O=C1c2ccccc2C(=O)c2occc21

Second part, the molecule before the results:

SMILES: CC1(C)CCC2=C(O1)C(=O)c1ccccc1C2=O [ALPHA-LAPACHONE]
IC50 [1]: > 10000 nM | IC50 [2]: > 10000 nM

SMILES: CC(C)=CCC1=C(O)C(=O)c2ccccc2C1=O [LAPACHOL]
IC50 [1]: > 10000 nM | IC50 [2]: > 10000 nM

SMILES: CC(=O)c1cc2c(o1)C(=O)c1ccccc1C2=O [NAPABUCASIN]
IC50 [1]: 2100 nM | IC50 [2]: 1000 nM | viability at 10 µM [3]: 97% | viability at 10 µM [4]: 97% | viability at 10 µM [5]: 96% | viability at 10 µM [6]: 94% | viability at 10 µM [7]: 62% | Activity [10]: 20% | Activity [13]: 19% | Activity [14]: 5% | Activity [15]: 60% | Activity [16]: 13% | Activity [17]: 22% | Activity [18]: 5% | Activity [19]: 56% | Activity [20]: 15% | Activity [21]: 25% | Activity [22]: 4% | Activity [23]: 56% | Activity [24]: 14% | Activity [25]: 26% | Activity [26]: 3% | Activity [27]: 56% | Activity [28]: 15% | Activity [29]: 26% | Activity [30]: Active | Activity [31]: Active | Activity [32]: inactive | EC50 [33]: 2000 nM | Activity [34]: Non-Toxic | EC50 [35]: 1900 nM | Activity [36]: inactive | Activity [37]: Active
